# Measurements taken from ChEMBL document CHEMBL5038647, “Elastase Inhibitor Cyclotheonellazole A: Total Synthesis and In Vivo Biological Evaluation for Acute Lung Injury” (J Med Chem, 2022).
# Several values for one entry are separate records, joined by “and”; a condition that tells them apart may be missing. Equal values may be shown once. Activity calls are given as the source filed them. The rule behind the calls is not given here. *1 amine or outer side, *2 acyl side, *3 side chain or, on linkers, in order; H or OH if unused. Where a SMILES comes first, the peptide text is derived from it. Bridges are numbered along the chain shown (N, C = ends). [ ]: non-standard residue; d: D form. The star is where a group is joined. X2 = O=C(/C=C/c1csc([C@H](Cc2ccc(O)cc2)N[*:1])n1)[*:2]; X1 = CC[C@H](C)[C@H](N[*:1])C(=O)C(=O)[*:2]; X3 = CC[C@H](C)[C@H](N[*:1])C(O)C(=O)[*:2]; Benzoyl(4-OH) = O=C(c1ccc(O)cc1)*; Cya = N[C@@H](CS(=O)(=O)O)C(=O)O; MeOSuc = COC(=O)CCC(=O)*; Nva = CCC[C@H](N)C(=O)O; Dap = NC[C@H](N)C(=O)O; CH2Cl = ClC*
# Key:
# Mus musculus [1] = assay: Antiinflammatory activity against bleomycin-induced acute lung injury C57BL/6 mouse model assessed as reduction in lung edema by measuring reduction in lung wet/dry ratio at 30 mg/kg, ip administered for upto 5 days relative to control; assay type: functional, organism-based; settings: time day <=5
# Procedure, shortened: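 Same BLM model: C57BL/6J males, intratracheal BLM 4 mg/kg, then 30 mg/kg ip daily up to 5 days in 10% DMSO/90% saline, sacrifice day 6, n = 8 per group. Left lungs were weighed immediately, dried at 78 °C for 48 h to stable weight and reweighed to give the wet/dry ratio. Dead animals were excluded.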
# [2] = Inhibition of elastase (unknown origin); set-up: species or system Homo sapiens
# Procedure, shortened: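 EnzChek kit, DQ elastin substrate 25 μg/mL with porcine pancreatic elastase 0.4 U/mL or human neutrophil elastase 0.2 U/mL. Increasing inhibitor concentrations, 40 min at room temperature in the dark. Fluorescence read at ex 485/em 535 nm. Three repeats; paired Student's t test against controls.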
# Mus musculus [3] = assay: Antiinflammatory activity against bleomycin-induced acute lung injury C57BL/6 mouse model assessed as reduction in pathological changes in lung at 30 mg/kg, ip administered for upto 5 days by HE-staining based assay; assay type: functional, organism-based; settings: time day <=5
# Procedure, shortened: (§1)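 Male C57BL/6J mice, 8 weeks old, n = 8 per group, anaesthetised with chloral hydrate. ALI was induced by intratracheal BLM 4 mg/kg in 0.1 mL saline; controls received saline. Drug was given at 30 mg/kg ip daily for up to 5 days in 10% DMSO/90% saline (vehicle alone for controls), with sacrifice on day 6. Right lungs were formalin-fixed, sectioned at 4 μm and HE-stained. A histologist scored three images per lung blind; dead animals were excluded.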
# Mus musculus [4] = assay: Antiinflammatory activity against bleomycin-induced acute lung injury C57BL/6 mouse model assessed as reduction in inflammatory cell infiltration in lung at 30 mg/kg, ip administered for upto 5 days by HE-staining based assay; assay type: functional, organism-based; settings: time day <=5; procedure, shortened: as §1
# Mus musculus [5] = assay: Antiinflammatory activity against bleomycin-induced acute lung injury C57BL/6 mouse model assessed as fold reduction in lung edema by measuring thickness of the alveolar deterioration at 30 mg/kg, ip administered for upto 5 days by HE-staining relative to control; assay type: functional; settings: time day <=5
# Procedure, shortened: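 Male C57BL/6J mice, 8 weeks old, n = 8/group. ALI induced by intratracheal BLM (4 mg/kg, in 0.1 mL saline) under chloral hydrate anaesthesia; sham controls got saline. Drug given ip at 30 mg/kg in 10% DMSO/90% saline daily for up to 5 days. Sacrifice on day 6; right lung formalin-fixed, 4 μm HE sections, three images per lung, blinded histologist scoring; dead animals excluded.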
# [6] = Inhibition of porcine pancreatic elastase incubated for 40 mins in presence of DQ elastin substrate by fluorescence multiwell plate reader; set-up: species or system Sus scrofa
# Procedure, shortened: (§2)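 Fluorescence elastase assay with DQ elastin substrate at 25 μg/mL and either porcine pancreatic elastase at 0.4 U/mL or human neutrophil elastase at 0.2 U/mL. Enzyme, substrate and increasing inhibitor concentrations were incubated 40 min at rt in the dark, then read at ex 485/em 535 nm. Each experiment was run three times; paired Student's t test against controls.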
# [7] = Inhibition of elastase (unknown origin) at 1.25 uM by fluorescence microtiter plate method relative to control; settings: Homo sapiens
# Procedure, shortened: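 Single-concentration screen: elastin substrate and elastase were incubated with test compounds at 1.25 μM in the EnzChek fluorescence elastase format (40 min, rt). Activity was read against controls, with three repeats.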
# Homo sapiens = species: Homo sapiens; assay: Inhibition of elastase (unknown origin) at 2.5 uM by fluorescence microtiter plate method relative to control
# Procedure, shortened: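 Elastin substrate plus elastase incubated with a single inhibitor level (reference inhibitor MeOSu-AAPV-CMK at 2.5 μM, others at 1.25 μM). EnzChek DQ elastin fluorescence, ex 485/em 535 nm, 40 min at room temperature. Three repeats.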
# Neutrophil elastase [8] = molecular target: T1, Neutrophil elastase (Homo sapiens, UniProt P08246); assay: Inhibition of human neutrophil elastase incubated for 40 mins in presence of DQ elastin by fluorescence microtiter plate method
# T1 sequence (P08246 whole entry): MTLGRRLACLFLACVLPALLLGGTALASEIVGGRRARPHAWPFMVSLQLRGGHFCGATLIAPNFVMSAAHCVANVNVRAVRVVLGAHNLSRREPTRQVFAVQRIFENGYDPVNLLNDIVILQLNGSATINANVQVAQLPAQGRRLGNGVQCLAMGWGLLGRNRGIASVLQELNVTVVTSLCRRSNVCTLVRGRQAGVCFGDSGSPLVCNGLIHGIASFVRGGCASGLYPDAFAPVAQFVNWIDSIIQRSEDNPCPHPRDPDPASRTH
# Neutrophil elastase [9] = molecular target: T1, Neutrophil elastase; assay: Inhibition of human neutrophil elastase; procedure, shortened: as §2
# BEAS-2B = assay: Cytotoxicity against human BEAS-2B cells assessed as reduction in cell viability upto 100 uM incubated for 24 hrs by CCK-8 assay; assay type: toxicity, cell-based
# Procedure, shortened: (§3)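 Cells (ACE2-overexpressing 293T stable line or BEAS-2B lung epithelial) were seeded at 1 × 10^4 per well and left about 12 h to adhere. They were exposed to graded compound concentrations for 24 h. CCK-8 was added and incubated 2 h at 37 °C, then OD450 read. Viability was expressed as percentage; IC50 was computed.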
# [10] = Cytotoxicity against human 293T/ACE2 cells assessed as reduction in cell viability upto 100 uM incubated for 24 hrs by CCK-8 assay; assay type: toxicity, cell-based; settings: 293t/ace2, 24 h; procedure, shortened: as §3
SMILES,Activity (Mus musculus [1]),Activity (Mus musculus [3]),Activity (Mus musculus [4]),fold change (FC) (Mus musculus [5]),IC50 [6],inhibition [7],other results
CC(C)(C)C(=O)Oc1ccc(S(=O)(=O)Nc2ccccc2C(=O)NCC(=O)O)cc1,Active,Active,Active,1,2960 nM,–,IC50 [2]: 44 nM
CCC[C@@H]1NC(=O)[C@@H](NC(=O)[C@H](C)NC(=O)CNC(=O)c2ccc(O[Si](C)(C)C(C)(C)C)cc2)CNC(=O)[C@H](CS(=O)(=O)O)NC(=O)/C=C/c2csc(n2)[C@H](Cc2ccc(O[Si](C)(C)C(C)(C)C)cc2)NC(=O)C(=O)[C@H]([C@@H](C)CC)NC1=O,–,–,–,–,–,46.6%,–
COC(=O)CCC(=O)N[C@@H](C)C(=O)N[C@@H](C)C(=O)N1CCC[C@H]1C(=O)N[C@H](C(=O)CCl)C(C)C (MeOSuc-AAPV-CH2Cl),–,–,–,–,–,–,inhibition (Homo sapiens): 23.2%
CCC[C@@H]1NC(=O)[C@@H](NC(=O)[C@H](C)NC(=O)CNC(=O)c2ccc(O)cc2)CNC(=O)[C@H](CS(=O)(=O)[O-])NC(=O)/C=C/c2csc(n2)[C@H](Cc2ccc(O)cc2)NC(=O)C(=O)[C@H]([C@@H](C)CC)NC1=O.[Na+] ({Benzoyl(4-OH)}-GA[Dap][Nva][X1][X2][Cya]; lactam 3-C),Active,Active,Active,1,114 nM,3.6% and 3.8%,IC50 (Neutrophil elastase [8]): 321 nM; IC50 (Neutrophil elastase [9]): 0.034 nM; Activity (BEAS-2B): Non-Toxic; Activity [10]: Non-Toxic
CCC[C@@H]1NC(=O)[C@@H](NC(=O)[C@H](C)NC(=O)CNC(=O)c2ccc(O)cc2)CNC(=O)[C@H](CS(=O)(=O)O)NC(=O)/C=C/c2csc(n2)[C@H](Cc2ccc(O)cc2)NC(=O)C(O)[C@H]([C@@H](C)CC)NC1=O (some centres undefined) ({Benzoyl(4-OH)}-GA[Dap][Nva][X3][X2][Cya]; lactam 3-C),–,–,–,–,–,94%,–
